The source made the active and inactive calls. The calls are words filed in the database; no cut-off is given here.
How the values were obtained:
BMDM [1] = assay: Inhibition of M-CSF/RANKL-induced osteoclast differentiation in C57BL/6 mouse bone marrow macrophages co-cultured with mouse MC3T3-E1 at 10 uM measured on day 21; type: functional, cell-based
MC3T3-E1 [2] = assay: Induction of osteoblast differentiation in ascorbic acid/beta-glycerophosphate-induced mouse MC3T3-E1 cells co-cultured with C57BL/6 mouse bone marrow macrophages assessed as increase in osteocalcin expression at 10 uM measured on day 14 by Western blot analysis; type: functional, cell-based
In short: (§1)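 MC3T3-E1 and C57BL/6 BMM cocultures were given osteoblast plus osteoclast differentiation factors, with or without 10 μM compound, for 21 d. The negative control had M-CSF only. Osteocalcin in culture medium was quantified by Western blot at 7, 14 and 21 d.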

MC3T3-E1 [3] = assay: Induction of osteoblast differentiation in mouse MC3T3-E1 cells co-cultured with C57BL/6 mouse bone marrow macrophages assessed as activation of ALP production at 10 uM measured on day 7 relative to control; type: functional
In short: (§2)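 MC3T3-E1 cells were cocultured with C57BL/6 BMM in differentiation factors for both cell types, with 10 μM compound, and grown for 21 d. ALP production was measured at 7, 14 and 21 d after coculture induction, relative to untreated cells.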

MC3T3-E1 [4] = assay: Induction of osteoblast differentiation in mouse MC3T3-E1 cells co-cultured with C57BL/6 mouse bone marrow macrophages assessed as activation of ALP production at 10 uM measured on day 21 relative to control; type: functional; in short: as §2
MC3T3-E1 [5] = assay: Induction of osteoblast differentiation in ascorbic acid/beta-glycerophosphate-induced mouse MC3T3-E1 cells assessed as increase in RUNX2 expression at 50 uM after 7 days by Western blot analysis relative to control; type: functional
In short: (§3)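 MC3T3-E1 cells were induced with osteoblast differentiation factors, with or without 50 μM compound, for 21 d. Cells were harvested at 7, 14 and 21 d and RUNX2 was quantified by Western blot against untreated differentiated cells. The negative control lacked differentiation factors. Values are mean ± SD of three independent experiments.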

BMDM [6] = assay: Inhibition of M-CSF/RANKL-induced osteoclast differentiation in C57BL/6 mouse bone marrow macrophages co-cultured with mouse MC3T3-E1 at 10 uM measured on day 14; type: functional, cell-based
BMDM [7] = assay: Effect on NFkappaB expression in M-CSF induced C57BL/6 mouse bone marrow macrophages at 10 uM measured over 5 days by Western blot analysis; type: functional, cell-based
In short: (§4)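 C57BL/6 BMM were proliferated with M-CSF alone without RANKL and treated at 0.5 or 10 μM. NF-κB expression was followed over time by Western blot.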

MC3T3-E1 [8] = assay: Induction of osteoblast differentiation in ascorbic acid/beta-glycerophosphate-induced mouse MC3T3-E1 cells co-cultured with C57BL/6 mouse bone marrow macrophages at 10 uM measured on day 6 by TRAP staining-based inverted microscopic analysis; type: functional, cell-based
B16-F10 = assay: Antiproliferative activity against mouse B16F10 cells after 24 hrs by MTT assay; type: functional; settings: B16-F10, 24 h, read-out: LD50 (the source's name)
In short: (§5)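 Cells were maintained in DMEM at 37 °C under 5% CO2. Growth and survival were estimated by MTT assay, and the value is reported as LD50.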

MC3T3-E1 [9] = assay: Induction of osteoblast differentiation in mouse MC3T3-E1 cells assessed as increase in osteocalcin expression at 50 uM after 7 days by Western blot analysis relative to control; type: functional
In short: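 MC3T3-E1 cells were differentiated with osteoblast differentiation factors, with or without 50 μM compound, for 21 d. The negative control lacked differentiation factors. Osteocalcin in culture medium was measured by Western blot at 7, 14 and 21 d. Values are mean ± SD of three independent experiments.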

[10] = Cytotoxicity against mouse NIH/3T3 cells after 24 hrs by MTT assay; type: cell-based, NIH3T3; settings: read-out: LD50; in short: as §5
[11] = Inhibition of M-CSF/RANKL-induced osteoclast differentiation in C57BL/6 mouse bone marrow macrophage assessed as reduction in bone resorption at 7.8 uM treated for 3 days starting from 6 days post M-CSF/RANKL-stimulation by europium-conjugated collagen based time-resolved fluorescence assay relative to control; type: functional, BMDM; set-up: scale not given: the % may be the effect or the level left
In short: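 Mature multinucleated osteoclasts differentiated from C57BL/6 BMM were exposed to compound for 3 d in a bone resorption assay. Resorption was compared with untreated mature osteoclasts.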

BMDM [12] = assay: Inhibition of M-CSF/RANKL-induced osteoclast differentiation in C57BL/6 mouse bone marrow macrophages co-cultured with mouse MC3T3-E1 at 10 uM measured on day 7; type: functional, cell-based
PC-3 = assay: Antiproliferative activity against human PC3 cells after 24 hrs by MTT assay; type: functional; settings: PC-3, 24 h, read-out: LD50 (the source's name); in short: as §5
MC3T3-E1 [13] = assay: Induction of osteoblast differentiation in ascorbic acid/beta-glycerophosphate-induced mouse MC3T3-E1 cells co-cultured with C57BL/6 mouse bone marrow macrophages assessed as increase in osteocalcin expression at 10 uM measured on day 21 by Western blot analysis; type: functional, cell-based; in short: as §1
MC3T3-E1 [14] = assay: Induction of osteoblast differentiation in ascorbic acid/beta-glycerophosphate-induced mouse MC3T3-E1 cells assessed as increase in RUNX2 expression at 50 uM after 14 days by Western blot analysis relative to control; type: functional; in short: as §3
Mus musculus [15] = assay: Antiosteoporotic activity in ddY mouse model of OVX-induced osteoporosis assessed as increase in trabecular number in femur bone at 1 mg/kg, po administered once daily via gavage for 4 weeks by microcomputed tomographic analysis; type: functional, organism-based
In short: (§6)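 Female ddY mice were ovariectomized. Oral gavage began 1 week after surgery and ran once daily for 28 d. Vehicle was 300 μL PBS containing 0.5% (v/v) DMSO, also given to sham and OVX controls. Mice were then euthanized and femur and tibia fixed for CT imaging. Values are mean ± SD of four mice.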

Mus musculus [16] = assay: Antiosteoporotic activity in ddY mouse model of OVX-induced osteoporosis assessed as increase in cross-sectional thickness in femur bone at 1 mg/kg, po administered once daily via gavage for 4 weeks by microcomputed tomographic analysis; type: functional, organism-based; in short: as §6
Mus musculus [17] = assay: Antiosteoporotic activity in ddY mouse model of OVX-induced osteoporosis assessed as increase in new bone volume in femur bone at 1 mg/kg, po administered once daily via gavage for 4 weeks by microcomputed tomographic analysis; type: functional, organism-based; in short: as §6
BMDM [18] = assay: Suppression of NFATc1 expression in M-CSF induced C57BL/6 mouse bone marrow macrophages at 0.5 uM measured over 5 days by Western blot analysis; type: functional, cell-based
In short: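 C57BL/6 BMM were kept proliferating with M-CSF in the absence of RANKL and treated with compound (0.5 or 10 μM). NFATc1 expression was followed over the culture period by Western blot.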

BMDM [19] = assay: Effect on NFkappaB expression in M-CSF induced C57BL/6 mouse bone marrow macrophages at 0.5 uM measured over 5 days by Western blot analysis; type: functional, cell-based; in short: as §4
[20] = Potency index, ratio of alendronate IC50 to test compound IC50 for inhibition of M-CSF/RANKL-induced osteoclast differentiation in C57BL/6 mouse bone marrow macrophages by measuring decrease in multinucleated TRAP+ cells incubated for 6 days with fresh media replacement on day 3 and measured on day 6 by TRAP staining-based microscopic analysis; type: functional, BMDM
BMDM [21] = assay: Inhibition of RANKL-induced osteoclastogenesis in C57BL/6 mouse bone marrow macrophages assessed as increase in NFkappaB expression at 0.5 uM measured over 5 days by Western blot analysis; type: functional, cell-based
In short: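 C57BL/6 BMM were grown with M-CSF plus RANKL over the course of osteoclastogenesis, treated at 0.5 or 10 μM. NF-κB and NFATc1 were followed by Western blot. The negative control was M-CSF only.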

CC(=O)/C=C/c1ccc(O)c(O)c1
inhibition (BMDM [1]): Active
Activity (MC3T3-E1 [2]): Active
Activity (MC3T3-E1 [3]): 100%
Activity (MC3T3-E1 [4]): 100%
fold change (FC) (MC3T3-E1 [5]): 1.7
inhibition (BMDM [6]): Active
Activity (BMDM [7]): inactive
Activity (MC3T3-E1 [8]): Active
CC50 (B16-F10): 65 µM
fold change (FC) (MC3T3-E1 [9]): 1.8
CC50 at 24 h [10]: > 5000 µM
Activity [11]: <=59%
inhibition (BMDM [12]): Active
CC50 (PC-3): 66 µM
Activity (MC3T3-E1 [13]): Active
fold change (FC) (MC3T3-E1 [14]): 1.4

COc1ccc(/C=C/C(C)=O)cc1O
Activity (Mus musculus [15]): Active
Activity (Mus musculus [16]): Active
Activity (Mus musculus [17]): Active
Activity (BMDM [18]): Active
Activity (BMDM [19]): inactive
Ratio IC50 [20]: 30
inhibition (BMDM [21]): Active

Reference: ChEMBL document CHEMBL4364291, “Benzylideneacetone Derivatives Inhibit Osteoclastogenesis and Activate Osteoblastogenesis Independently Based on Specific Structure-Activity Relationship” (J Med Chem, 2019)
